Measured values reported in ChEMBL document CHEMBL1129688, “ATP-citrate lyase as a target for hypolipidemic intervention. Design and synthesis of 2-substituted butanedioic acids as novel, potent inhibitors of the enzyme” (J Med Chem, 1996).

How the values were obtained:
ATP-citrate synthase [1] = molecular target: T1, ATP-citrate synthase (Rattus norvegicus, UniProt P16638); assay: Inhibitory activity against rat ATP-citrate lyase activity by the […] dehydrogenase catalyzed reduction of oxaloacetate by NADH.
T1 sequence (P16638 whole entry): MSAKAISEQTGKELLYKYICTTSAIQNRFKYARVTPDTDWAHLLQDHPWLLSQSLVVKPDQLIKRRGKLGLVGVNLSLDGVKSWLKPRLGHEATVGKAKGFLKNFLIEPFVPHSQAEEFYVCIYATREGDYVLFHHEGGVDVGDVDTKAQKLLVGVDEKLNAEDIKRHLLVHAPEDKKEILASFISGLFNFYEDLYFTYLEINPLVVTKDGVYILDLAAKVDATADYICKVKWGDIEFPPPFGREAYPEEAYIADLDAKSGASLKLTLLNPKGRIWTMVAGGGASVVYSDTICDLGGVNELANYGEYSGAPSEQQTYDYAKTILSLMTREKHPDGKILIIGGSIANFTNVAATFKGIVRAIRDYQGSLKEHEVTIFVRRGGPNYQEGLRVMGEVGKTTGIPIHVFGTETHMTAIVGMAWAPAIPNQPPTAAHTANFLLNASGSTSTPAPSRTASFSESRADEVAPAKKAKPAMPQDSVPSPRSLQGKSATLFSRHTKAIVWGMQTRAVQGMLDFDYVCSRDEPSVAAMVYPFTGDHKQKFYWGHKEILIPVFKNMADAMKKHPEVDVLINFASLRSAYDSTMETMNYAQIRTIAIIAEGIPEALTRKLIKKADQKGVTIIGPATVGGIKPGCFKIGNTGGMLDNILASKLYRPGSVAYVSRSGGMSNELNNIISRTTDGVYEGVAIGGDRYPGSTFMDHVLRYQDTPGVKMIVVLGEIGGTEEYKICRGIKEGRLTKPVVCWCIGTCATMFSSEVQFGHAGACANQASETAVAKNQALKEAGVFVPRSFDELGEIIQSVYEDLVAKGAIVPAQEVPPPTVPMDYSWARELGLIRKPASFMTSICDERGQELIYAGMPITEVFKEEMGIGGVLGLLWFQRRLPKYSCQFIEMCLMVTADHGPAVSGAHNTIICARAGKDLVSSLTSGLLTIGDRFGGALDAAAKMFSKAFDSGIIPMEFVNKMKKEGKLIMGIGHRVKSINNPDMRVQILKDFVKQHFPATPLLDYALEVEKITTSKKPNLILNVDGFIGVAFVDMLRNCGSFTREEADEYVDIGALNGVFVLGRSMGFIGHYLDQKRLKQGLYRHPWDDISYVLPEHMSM
Procedure, shortened: (§1)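 Purified rat ACL or recombinant human ACL was assayed by coupling oxaloacetate formation to malate dehydrogenase reduction with NADH. Buffer: Tris 100 mM pH 8.0, MgCl2 10 mM, KCl 10 mM, DTT 10 mM, plus ATP and NADH. CoA was 200 μM, and citrate was added to 100 μM (its Km) to start the reaction. A340 decrease was followed over 20 min. Ki came from fitting v = Vmax/(2 + [I]/Ki), assuming citrate-competitive inhibition.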

ATP-citrate synthase [2] = molecular target: T1, ATP-citrate synthase; assay: Inhibition of recombinant ATP-Citrate Lyase activity as […] dehydrogenase catalyzed reduction of oxaloacetate by NADH; settings: in the assay text read “purified rat ATP-Citrate Lyase” for “recombinant ATP-Citrate Lyase”; procedure, shortened: as §1
[3] = molecular target: T2, ATP-citrate synthase (Homo sapiens) (UniProt P53396); assay: Inhibitory activity against human recombinant ATP-Citrate Lyase activity was measured by the […] dehydrogenase catalyzed reduction of oxaloacetate by NADH; settings: concentration not given here; procedure, shortened: as §1
T2 sequence (whole entry): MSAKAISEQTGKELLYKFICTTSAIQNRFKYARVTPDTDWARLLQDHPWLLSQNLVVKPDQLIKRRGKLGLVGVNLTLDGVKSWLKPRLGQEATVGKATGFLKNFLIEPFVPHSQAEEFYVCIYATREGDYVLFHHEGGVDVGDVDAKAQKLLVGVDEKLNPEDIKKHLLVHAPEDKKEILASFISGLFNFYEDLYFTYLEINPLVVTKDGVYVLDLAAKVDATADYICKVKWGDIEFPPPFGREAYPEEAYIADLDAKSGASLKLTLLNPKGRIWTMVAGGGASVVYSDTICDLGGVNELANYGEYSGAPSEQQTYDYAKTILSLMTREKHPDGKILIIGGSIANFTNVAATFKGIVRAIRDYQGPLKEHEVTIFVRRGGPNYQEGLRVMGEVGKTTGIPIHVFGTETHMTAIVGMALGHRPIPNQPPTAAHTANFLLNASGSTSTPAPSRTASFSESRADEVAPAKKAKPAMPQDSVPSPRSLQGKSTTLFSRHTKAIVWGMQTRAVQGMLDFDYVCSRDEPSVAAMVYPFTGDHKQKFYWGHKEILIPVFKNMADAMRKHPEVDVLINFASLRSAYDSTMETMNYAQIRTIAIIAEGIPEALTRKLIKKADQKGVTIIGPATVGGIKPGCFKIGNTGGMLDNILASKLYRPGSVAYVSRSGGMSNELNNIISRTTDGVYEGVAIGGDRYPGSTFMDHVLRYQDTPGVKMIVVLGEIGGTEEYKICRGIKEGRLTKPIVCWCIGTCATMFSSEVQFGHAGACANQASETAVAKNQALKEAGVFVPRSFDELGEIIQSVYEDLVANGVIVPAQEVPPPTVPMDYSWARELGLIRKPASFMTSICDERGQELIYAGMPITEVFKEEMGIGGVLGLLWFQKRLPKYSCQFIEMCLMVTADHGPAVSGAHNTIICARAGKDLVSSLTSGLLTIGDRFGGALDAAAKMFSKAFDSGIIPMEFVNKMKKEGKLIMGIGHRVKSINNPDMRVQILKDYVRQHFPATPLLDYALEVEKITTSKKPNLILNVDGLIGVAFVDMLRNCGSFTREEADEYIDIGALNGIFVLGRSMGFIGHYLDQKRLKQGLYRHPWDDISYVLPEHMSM

HepG2 [4] = assay: Percent control of ATP levels in human hepatoma cell line HepG2 at 10 uM concentration; format: functional
Procedure, shortened: (§2)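 Serum-starved HepG2 cells (grown to 80–90% confluence in DMEM/10% FCS, then overnight without serum) were exposed to vehicle or compound at the stated final concentration for 2.5 h. Cellular ATP was then measured as a toxicity check and expressed as % of vehicle control.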

HepG2 [5] = assay: Percent control of ATP levels in human hepatoma cell line HepG2 at 30 uM concentration; format: functional; procedure, shortened: as §2
HepG2 [6] = assay: Percent reduction of cholesterol synthesis in human hepatoma cell line HepG2 at 10 uM concentration; format: functional; design: scale not given: the % may be the effect or the level left
Procedure, shortened: (§3)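 HepG2 cells were grown in DMEM with Hepes, bicarbonate, glutamine and 10% FCS to 80–90% confluence, then kept overnight serum-free. Vehicle or compound was added at the stated final concentration for 2.5 h. ³H2O (71 μCi/mmol) was present for the final 90 min. Synthesis rates came from ³H incorporated into cellular cholesterol or fatty acids, relative to vehicle control.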

HepG2 [7] = assay: Percent reduction of fatty acid synthesis in human hepatoma cell line HepG2 at 10 uM concentration; format: functional; design: scale not given: the % may be the effect or the level left; procedure, shortened: as §3
HepG2 [8] = assay: Percent reduction of cholesterol synthesis in human hepatoma cell line HepG2 at 1000 uM concentration; format: functional; procedure, shortened: as §3
HepG2 [9] = assay: Percent reduction of fatty acid synthesis in human hepatoma cell line HepG2 at 1000 uM concentration; format: functional; procedure, shortened: as §3
HepG2 [10] = assay: Percent control of ATP levels in human hepatoma cell line HepG2 at 1000 uM concentration; format: functional; procedure, shortened: as §2

Row | Compound | Ki (ATP-citrate synthase [1]) [µM] | also measured
1 | O=C(O)CC(O)(CSCCCCCCc1ccc(Cl)cc1)C(=O)O (configuration not stated) | 71 | 
2 | O=C(O)CC(O)(CSCCCCCS(=O)(=O)c1ccc(Cl)cc1Cl)C(=O)O (configuration not stated) | 64 | 
3 | NS(=O)(=O)c1ccc(CCCCCCSCC(O)(CC(=O)O)C(=O)O)cc1 (configuration not stated) | 500 | 
4 | Cc1ccc(CCCCCCSCC(O)(CC(=O)O)C(=O)O)c(C)c1 (configuration not stated) |  | Ki (ATP-citrate synthase [2]): 160 µM
5 | O=C(O)CC(O)CSCCCCCCc1ccc(Cl)cc1Cl (configuration not stated) | 88 | 
6 | O=C(O)CC(O)(CSCCCCCCc1ccc(Br)cc1)C(=O)O (configuration not stated) | 31 | 
7 | O=C(O)CC(O)(CSCCCCNS(=O)(=O)c1ccc(Cl)cc1Cl)C(=O)O (configuration not stated) | 175 | 
8 | O=C(O)CC(O)(CCCCCCCCc1ccc(Cl)cc1Cl)C(=O)O (configuration not stated) | 2.9 | 
9 | O=C(O)CC(O)(CSCCCCCCc1c(Cl)cc(Cl)cc1-c1ccccc1)C(=O)O (configuration not stated) |  | Ki (ATP-citrate synthase [2]): 10 µM
10 | O=C(O)CC(O)(CSCCCCCCc1ccc(C(=O)O)cc1)C(=O)O (configuration not stated) | 420 | 
11 | O=C(O)CC(O)(CSCCCCCSc1ccc(Cl)cc1Cl)C(=O)O (configuration not stated) | 10 | 
12 | O=C(O)CC(O)(CSCCCCCCc1cccc2ccccc12)C(=O)O (configuration not stated) |  | Ki (ATP-citrate synthase [2]): 63 µM
13 | O=C(O)CC(O)(CSCCCCCc1ccccc1)C(=O)O (configuration not stated) | 490 | 
14 | O=C(O)CC(O)(CSCCCCCCc1cccnc1)C(=O)O (configuration not stated) |  | inhibition [3]: 35%
15 | O=C(O)CC(O)(CSCCCCCCc1c(Cl)cccc1Cl)C(=O)O (configuration not stated) | 76 | 
16 | COC(=O)CC(CSCCCCCCc1ccc(Cl)cc1Cl)C(=O)OC (configuration not stated) |  | Control (HepG2 [4]): 96%; Control (HepG2 [5]): 91%; Control (HepG2 [6]): 78%; Control (HepG2 [7]): 105%
17 | O=C(O)CC(O)(CSCCc1ccc(Cl)cc1Cl)C(=O)O (configuration not stated) |  | Ki (ATP-citrate synthase [2]): 480 µM
18 | O=C(O)CC(O)(CSCCCCCc1ccccc1-c1ccccc1)C(=O)O (configuration not stated) | 21 | 
19 | O=C(O)CC(CSCCCCCCc1ccc(Cl)cc1Cl)C(=O)O (configuration not stated) | 2.6 | 
20 | CN(CCCCSCC(O)(CC(=O)O)C(=O)O)S(=O)(=O)c1ccc(Cl)cc1Cl (configuration not stated) | 178 | 
21 | O=C(O)CC(O)(CSCCCCCCc1ccncc1)C(=O)O (configuration not stated) |  | inhibition [3]: 20%
22 | O=C(O)CC(O)(CCCCCCCc1ccc(Cl)cc1Cl)C(=O)O (configuration not stated) | 10.5 | 
23 | COc1ccc(CCCCCCSCC(O)(CC(=O)O)C(=O)O)cc1 (configuration not stated) |  | Ki (ATP-citrate synthase [2]): 280 µM
24 | O=C(O)CC(O)(CSCCCCCOc1ccc(Cl)cc1Cl)C(=O)O (configuration not stated) | 67 | 
25 | O=C(O)CCCSCCCCCCc1ccc(Cl)cc1Cl | 25 | 
26 | O=C(O)CC(O)(CSCCCCCCCc1ccc(Cl)cc1Cl)C(=O)O (configuration not stated) | 7.2 | 
27 | O=C(O)CC(O)(CC(=O)CCCCCCc1ccc(Cl)cc1Cl)C(=O)O (configuration not stated) | 1.2 | Control (HepG2 [4]): 102%; Control (HepG2 [6]): 108%; Control (HepG2 [7]): 98%; Cholesterol synthesis (% of vehicle control) (HepG2 [8]): 102%; Fatty acid synthesis (% of vehicle control) (HepG2 [9]): 102%; Control (HepG2 [10]): 107%
28 | O=C(O)CC(O)(CSCCCCCCc1ccc2ccccc2c1)C(=O)O (configuration not stated) |  | Ki (ATP-citrate synthase [2]): 93 µM
